According to ChEMBL document CHEMBL1134395, “Angular methoxy-substituted furo- and pyranoquinolinones as blockers of the voltage-gated potassium channel Kv1.3” (J Med Chem, 2001):
Several values for one entry are separate records, joined by “and”; a condition that tells them apart may be missing. Equal entries are not always repeated.

Tests used:
N1E-115 [1] = format: functional, Mus musculus; conditions: at 50 µM
N1E-115 [2] = format: functional, Mus musculus; conditions: at 50 µM; remark: listed apart in the source
[3] = target: Potassium voltage-gated channel subfamily A member 3 (Mus musculus) (UniProt P16390); conditions: at 50 µM
[4] = target: Potassium voltage-gated channel subfamily A member 3 (Mus musculus) (UniProt P16390); assay: Blockade of peak steady-state K+ currents of Kv1.3 channels in mouse fibroblasts L929 at 25 uM; format: functional
Procedure, shortened: (§1)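 Whole-cell patch clamp at room temperature on L929 fibroblasts stably transfected with mKv1.3, grown in DMEM with 10% FCS and 300 µg/mL G418. Bath: 160 mM NaCl, 4.5 KCl, 2.0 CaCl2, 1.0 MgCl2, 5 HEPES, pH 7.4, with 5% DMSO. Pipette: 120 KF, 20 KCl, 10 HEPES, 10 EGTA, pH 7.2. Holding −80 mV, 200 ms pulses to 40 mV; peak steady-state current normalized to control bath; mean of ≥3 cells.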

N1E-115 [5] = assay: Blockade of peak steady-state Na+ currents of neuroblastoma cells N1E-115 at 50 uM; format: functional, Mus musculus
Procedure, shortened: (§2)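 Same N1E-115 whole-cell recordings and solutions (holding −80 mV, room temperature, 5% DMSO). Peak Na+ current is taken at pulses to 0 mV and normalized to the current in control bathing medium. Reported as mean of at least three experiments.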

N1E-115 [6] = assay: Blockade of peak steady-state Na+ currents of neuroblastoma cells N1E-115 at 25 uM; format: functional, Mus musculus
Procedure, shortened: as §2

N1E-115 [7] = assay: Inhibition of N1E-115 cells Kv channels; format: functional, cell-based; conditions: Mus musculus
Procedure, shortened: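 Whole-cell patch clamp on N1E-115 cells. Holding −80 mV, steps to 40 mV; room temperature, bath with 5% DMSO. Peak K+ block is measured at several concentrations, and a modified Hill equation is fitted to give the half-blocking concentration, reported ± SEM.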

[8] = target: T1, Potassium voltage-gated channel subfamily A member 3 (Mus musculus, UniProt P16390); assay: Inhibition of voltage-gated potassium channel subunit Kv1.3 expressed in L929 cells; format: functional, cell-based
Procedure, shortened: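 Whole-cell patch clamp on mKv1.3-transfected L929 cells. Holding −80 mV, 200 ms steps to 40 mV; room temperature, bath with 5% DMSO. Peak K+ block is measured at several concentrations, and a modified Hill equation is fitted to give the half-blocking concentration, reported ± SEM.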

[9] = target: Potassium voltage-gated channel subfamily A member 3 (Mus musculus) (UniProt P16390); assay: Blockade of peak steady-state K+ currents of voltage-gated potassium channel subunit Kv1.3 expressed in mouse fibroblasts L929 at 50 uM; format: functional
Procedure, shortened: as §1

[10] = target: T1, Potassium voltage-gated channel subfamily A member 3; assay: Blockade of peak steady-state K+ currents of voltage-gated potassium channel subunit Kv1.3 in mouse fibroblasts L929 at 50 uM; format: functional; conditions: in the assay text read “at different concentrations” for “at 50 uM”
Procedure, shortened: as §1

N1E-115 [11] = assay: Blockade of peak steady-state Na+ currents of neuroblastoma cells N1E-115 at 100 uM; format: functional, Mus musculus
Procedure, shortened: as §2

[12] = target: Potassium voltage-gated channel subfamily A member 3 (Mus musculus) (UniProt P16390); assay: Blockade of peak steady-state K+ currents of Kv1.3 channels in mice fibroblasts L929 at 50 uM; format: functional
Procedure, shortened: as §1

N1E-115 [13] = assay: Blockade of peak steady-state K+ currents of neuroblastoma cells N1E-115 at 100 uM; format: functional, Mus musculus
Procedure, shortened: (§3)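 Whole-cell patch clamp at room temperature on N1E-115 neuroblastoma cells, grown in DMEM with 10% FCS. Bath: 125 mM NaCl, 5.5 KCl, 1.5 CaCl2, 2.0 MgCl2, 25 glucose, 5 HEPES, pH 7.4, with 5% DMSO. Pipette: 120 KF, 10 KCl, 10 NaCl, 10 HEPES, 10 EGTA, pH 7.2. Holding −80 mV, 100 ms pulses to 40 mV; peak steady-state K+ current normalized to control bath; mean of ≥3 cells.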

N1E-115 [14] = assay: Blockade of peak steady-state K+ currents of neuroblastoma cells N1E-115 at 25 uM; format: functional, Mus musculus
Procedure, shortened: as §3

[15] = target: Potassium voltage-gated channel subfamily A member 3 (Mus musculus) (UniProt P16390); assay: Blockade of peak steady-state K+ currents of Kv1.3 channels in mice fibroblasts L929 at 25 uM; format: functional
Procedure, shortened: as §1

T1 sequence (P16390 whole entry): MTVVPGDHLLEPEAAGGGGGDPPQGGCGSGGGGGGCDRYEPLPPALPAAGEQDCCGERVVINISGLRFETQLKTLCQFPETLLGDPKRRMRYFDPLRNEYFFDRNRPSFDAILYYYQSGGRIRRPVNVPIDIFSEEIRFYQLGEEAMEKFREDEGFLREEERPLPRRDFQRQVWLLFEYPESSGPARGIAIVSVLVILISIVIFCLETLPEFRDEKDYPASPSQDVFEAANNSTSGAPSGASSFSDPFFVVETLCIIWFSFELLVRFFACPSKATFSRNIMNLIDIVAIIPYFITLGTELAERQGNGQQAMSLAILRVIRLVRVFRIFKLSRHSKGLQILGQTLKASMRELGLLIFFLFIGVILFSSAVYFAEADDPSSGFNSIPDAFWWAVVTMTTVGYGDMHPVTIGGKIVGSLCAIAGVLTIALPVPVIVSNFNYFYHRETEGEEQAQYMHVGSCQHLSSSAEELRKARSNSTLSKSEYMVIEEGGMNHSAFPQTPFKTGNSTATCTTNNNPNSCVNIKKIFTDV
Chain of Potassium voltage-gated channel subfamily A member 3 (Mus musculus) (P16390 whole entry): as above

SMILES | BNa (N1E-115 [1]) | BK (N1E-115 [2]) | BK [3] | also measured
Cn1c(=O)c2c(c3cc([N+](=O)[O-])ccc31)OC(C(C)(C)O)C2 (configuration not stated) | 0% | 4% | – | –
CC1(C)CCc2c(O)nc3ccccc3c2O1 | 3% | 37% | 15% | –
COc1ccc2c(c1)c1c(c(=O)n2C)CCC(C)(C)O1 | – | 39% and 52% | 83% | BK [4]: 57%; BNa (N1E-115 [5]): 4%; BNa (N1E-115 [6]): 3%; IC50 (N1E-115 [7]): 42 µM; IC50 [8]: 18 µM
Cn1c(=O)c2c(c3ccccc31)OC(C(C)(C)O)C2 (configuration not stated) | – | 4% | – | BK [4]: 3%; BNa (N1E-115 [6]): 0%
CC1(C)Oc2nc3ccc(Br)cc3c(O)c2CC1Br (configuration not stated) | 1% | 32% | – | BK [9]: 35%
Cn1c2c(c(=O)c3ccccc31)CC(C(C)(C)O)O2 (configuration not stated) | 0% | 0% | 1% | –
COc1cc2nc3occc3c(OC)c2cc1OC [KOKUSAGININE] | 0% | 22% | 51% | IC50 (N1E-115 [7]): 200 µM; IC50 [10]: 49 µM
COc1ccc2c(c1)c(=O)c1c(n2C)OC(C(C)(C)O)C1 (configuration not stated) | – | 0% | – | BK [4]: 1%; BNa (N1E-115 [6]): 0%
CC1(C)Oc2nc3ccccc3c(O)c2CC1O (configuration not stated) | – | 0% | – | BNa (N1E-115 [11]): 0%
COc1ccc(CCCN2CCC(COC(c3ccccc3)c3ccccc3)CC2)cc1 | – | – | – | IC50 [10]: 0.28 µM
COc1ccc2c3c(c(=O)n(C)c2c1OC)C=CC(C)(C)O3 | 12% | 55% | – | BK [12]: 41%
Cn1c(=O)c2c(c3ccccc31)OC(C)(C)CC2 | 7% | 65% | 48% | –
COc1ccc2c(c1)c(=O)c1cc(C(C)C)oc1n2C | 1% | 33% | 44% | –
COc1ccc2c(c1)c1c(c(=O)n2C)CC(C(C)(C)O)O1 (configuration not stated) | – | 0% | – | BK [4]: 0%; BNa (N1E-115 [6]): 0%
Cn1c2c(c(=O)c3cc(O)ccc31)CC(C(C)(C)O)O2 (configuration not stated) | – | 7% | – | BNa (N1E-115 [11]): 13%
CC1(C)Oc2nc3ccccc3c(O)c2CC1SS(=O)(=O)O (configuration not stated) | – | – | – | BK (N1E-115 [13]): 0%; BNa (N1E-115 [11]): 6%
Cn1c(=O)c2c(c3ccccc31)OC(C)(C)C(O)C2 (configuration not stated) | 4% | 15% | – | BK [4]: 4%

SMILES | BNa (N1E-115 [1]) | BK (N1E-115 [2]) | BK [3] | also measured
COc1ccc2c(c1)c(=O)c1c(n2C)OC(C)(C)CC1 | 0% | 7% | 10% | –
COc1ccc2c(OC)c3ccoc3nc2c1OC [SKIMMIANINE] | 6% | 20% | 13% | –
CC1(C)CCc2c(O)nc3ccc([N+](=O)[O-])cc3c2O1 | 8% | 23% | – | –
Cn1c2c(c(=O)c3cc(O)ccc31)CC(O)C(C)(C)O2 (configuration not stated) | – | 0% | – | BNa (N1E-115 [11]): 3%
COc1ccc2c(c1)c1oc(C(C)C)c(S(=O)(=O)[O-])c1c(=O)n2C.[Na+] | – | – | – | BK (N1E-115 [14]): 0%; BNa (N1E-115 [6]): 0%
CC(C)(O)C1Cc2c(O)nc3ccccc3c2O1 (configuration not stated) | 0% | 7% | – | –
Cn1c2c(c(=O)c3ccccc31)CC(O)C(C)(C)O2 (configuration not stated) | 0% | 0% | – | –
Cn1c(=O)c2c(c3cc([N+](=O)[O-])ccc31)OC(C)(C)CC2 | – | 14% | – | BK [4]: 7%; BNa (N1E-115 [6]): 0%
CCCCC/N=c1\ccn(Cc2ccccc2)c2ccccc12 [CP-339818] | – | – | – | IC50 [10]: 0.23 µM
CC1(C)CCc2c(nc3ccccc3c2O)O1 | -18% | 6% | 7% | –
COc1ccc2c(c1)c1c(c(=O)n2C)CC(O)C(C)(C)O1 (configuration not stated) | 2% | 21% | 4% | –
CC(C)c1cc2c(=O)c3ccccc3n(C)c2o1 | 0% | 15% | 23% | –
CC(C)c1cc2c(=O)n(C)c3ccccc3c2o1 | 11% | 42% | 70% | BK [4]: 44%; BK (N1E-115 [14]): 25%; BNa (N1E-115 [6]): 0%
COc1ccc2c(c1)c1oc(C(C)C)cc1c(=O)n2C | 11% | 57% | 98% | BK [4]: 98%; BK (N1E-115 [14]): 32%; BNa (N1E-115 [6]): 5%; IC50 (N1E-115 [7]): 38 µM; IC50 [10]: 5 µM
COc1c2ccccc2nc2occc12 [DICTAMNINE] | 0% | 31% | 23% | –
COc1ccc2c(c1)c(=O)c1c(n2C)OC(C)(C)C(O)C1 (configuration not stated) | 3% | 6% | – | –
COc1ccc2c(c1)c1c(c(=O)n2C)C=CC(C)(C)O1 | 12% | 64% | – | BK (N1E-115 [14]): 44%; BNa (N1E-115 [6]): 1%; IC50 (N1E-115 [7]): 31 µM; IC50 [10]: 10 µM; BK [15]: 88%; BK [12]: 93%
